In brackets after ≈: the same amount, converted by molar mass. Bounds are passed on as bounds.

The values that follow come from ChEMBL document CHEMBL2040757, “New N-arylamino biquinoline derivatives: synthesis, antimicrobial, antituberculosis, and antimalarial evaluation” (Eur J Med Chem, 2012).

Test [1] concerns Bacillus subtilis. The test can be described thus: Antibacterial activity against Bacillus subtilis MTCC 441 by broth microdilution method. It is filed as functional. The procedure, abridged: (§1)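 Broth microdilution per NCCLS, with serial dilutions in Mueller Hinton broth and DMSO as diluent. Tubes were incubated overnight at 37 °C. MIC was the lowest concentration giving no visible growth, with the control organism's MIC read to verify concentrations. Tubes without growth were subcultured overnight at 37 °C to judge bacteriostatic versus bactericidal action.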
(In general: In broth dilution the organism is exposed to a series of concentrations in liquid medium.)

Test [2] relates to Aspergillus fumigatus. Description: Antifungal activity against Aspergillus fumigatus MTCC 3008 by broth microdilution method. It is filed as functional.
The test system of test [3] is Vibrio cholerae. Description: Antibacterial activity against Vibrio cholerae MTCC 3906 by broth microdilution method. It counts as functional.
Test [4] deals with Streptococcus pneumoniae. The test can be described thus: Antibacterial activity against Streptococcus pneumoniae MTCC 1936 by broth microdilution method. It is filed as functional. In outline:
as §1

In test [5] the test system is Plasmodium falciparum. Description: Antimalarial activity against trophozoite stage of chloroquine-sensitive Plasmodium falciparum 3D7 infected in human erythrocytes after 48 hrs. It counts as functional, organism-based. The note with it: 3D7, 48 h. The procedure, abridged: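 Parasites were kept in continuous culture in A+ human erythrocytes in RPMI with 10% human serum. Sorbitol-synchronized trophozoites at 1–2% parasitaemia and 2.5% haematocrit were exposed to serial dilutions (maximum 1 mg/ml; 0.02% final DMSO) for 48 h at 37 °C. Growth inhibition was measured; chloroquine and quinine served as positive controls. IC50 came from duplicate experiments.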

The subject of test [6] is Escherichia coli. The test can be described thus: Antibacterial activity against Escherichia coli MTCC 443 by broth microdilution method. It is filed as functional. The procedure, abridged: as §1
Test [7] deals with Salmonella typhi. The test can be described thus: Antibacterial activity against Salmonella typhi MTCC 98 by broth microdilution method. The following applies: Salmonella enterica. It is filed as functional, Salmonella enterica subsp. enterica serovar Typhi.
The test system of test [8] is Mycobacterium tuberculosis. The test can be described thus: Growth inhibition of Mycobacterium tuberculosis H37Rv at 6.25 ug/mL after 12 to 28 days relative to control. It is filed as functional.
For test [9], the system named is Clostridium tetani. Description: Antibacterial activity against Clostridium tetani MTCC 449 by broth microdilution method. It counts as functional.
Test [10] has as its system Candida albicans. The test can be described thus: Antifungal activity against Candida albicans MTCC 227 by broth microdilution method. It is filed as functional.

As to `COc1ccc2nc(Cl)c(C3C(C#N)=C(N)N(Nc4ccccc4)C4=C3C(=O)CC(C)(C)C4)cc2c1` (stereo not given), the MIC in [1] was 250 µg/mL (≈ 500 µM); in [2], 500 µg/mL (≈ 1000 µM); in [3], 500 µg/mL (≈ 1000 µM); in test [4] it was 250 µg/mL (≈ 500 µM); in test [6], 250 µg/mL (≈ 500 µM); in [7] it was 250 µg/mL (≈ 500 µM). Further, the MIC in [9] was 500 µg/mL (≈ 1000 µM); in test [10] it was 250 µg/mL (≈ 500 µM). Moreover, the IC50 in test [5] stood at 0.22 µg/mL (≈ 0.44 µM). In addition, the inhibition at 6.25 µg/mL in test [8] was 80%.

On to `CC1(C)CC(=O)C2=C(C1)N(Nc1ccc(Cl)cc1)C(N)=C(C#N)C2c1cc2cc(Cl)ccc2nc1Cl` (stereo not given), for which the minimum inhibitory concentration (MIC) is 200 µg/mL (≈ 371 µM) in test [1]; more than 1000 µg/mL in [2]; 100 µg/mL (≈ 186 µM) in test [3]; 200 µg/mL (≈ 371 µM) in test [4]; 62.5 µg/mL (≈ 116 µM) in test [6]; 100 µg/mL (≈ 186 µM) in [7]. In addition, the results for the minimum inhibitory concentration (MIC) in test [9] and in [10] were 200 µg/mL (≈ 371 µM) and more than 1000 µg/mL, respectively. The same molecule came in with an IC50 in [5] of 0.028 µg/mL (≈ 0.052 µM). Moreover, in test [8], 6.25 µg/mL produced 87% inhibition.

Regarding `Cc1ccc2nc(Cl)c(C3C(C#N)=C(N)N(Nc4ccc(Cl)cc4)C4=C3C(=O)CC(C)(C)C4)cc2c1` (stereo not given), the MIC in test [1] turned out to be 500 µg/mL (≈ 964 µM); in [2] it was 1000 µg/mL (≈ 1930 µM); in test [3], 200 µg/mL (≈ 386 µM); in [4], 250 µg/mL (≈ 482 µM); in test [6], 100 µg/mL (≈ 193 µM); in [7] it was 200 µg/mL (≈ 386 µM). For the same molecule, the MIC is 250 µg/mL (≈ 482 µM) in [9] and 500 µg/mL (≈ 964 µM) in test [10]. The IC50 in test [5] is 0.008 µg/mL (≈ 0.0154 µM). Also, in [8], the inhibition at 6.25 µg/mL worked out at 15%.

Turning to `COc1ccc2nc(Cl)c(C3C(C#N)=C(N)N(Nc4ccc(Br)cc4)C4=C3C(=O)CC(C)(C)C4)cc2c1` (stereo not given), the MIC worked out at 250 µg/mL (≈ 432 µM) in test [1]; 500 µg/mL (≈ 864 µM) in test [2]; 200 µg/mL (≈ 345 µM) in [3]; 250 µg/mL (≈ 432 µM) in [4]; 200 µg/mL (≈ 345 µM) in [6]; 125 µg/mL (≈ 216 µM) in test [7]. Further, the figures for the MIC in test [9] and in test [10] were 200 µg/mL (≈ 345 µM) and 1000 µg/mL (≈ 1730 µM), respectively. Also, in [5], the IC50 was found to be 0.014 µg/mL (≈ 0.0242 µM). In test [8], this molecule came in with an inhibition at 6.25 µg/mL of 17%.

Turning to `Cc1ccc(NN2C(N)=C(C#N)C(c3cc4ccccc4nc3Cl)C3=C2CC(C)(C)CC3=O)cc1` (stereo not given), the MIC in [1] stood at 250 µg/mL (≈ 517 µM); in [2] it was 500 µg/mL (≈ 1030 µM); in test [3] it was 250 µg/mL (≈ 517 µM); in test [4], 500 µg/mL (≈ 1030 µM); in [6] it was 200 µg/mL (≈ 413 µM); in test [7], 200 µg/mL (≈ 413 µM). Besides, the MIC in [9] is 250 µg/mL (≈ 517 µM); in [10], 500 µg/mL (≈ 1030 µM). In [5], this molecule yielded an IC50 of 0.005 µg/mL (≈ 0.0103 µM). The molecule also had an inhibition at 6.25 µg/mL in test [8] of 8%.

Take `COc1ccc2nc(Cl)c(C3C(C#N)=C(N)N(Nc4ccc(Cl)cc4)C4=C3C(=O)CC(C)(C)C4)cc2c1` (stereo not given): the MIC was 100 µg/mL (≈ 187 µM) in test [1]; more than 1000 µg/mL in test [2]; 100 µg/mL (≈ 187 µM) in test [3]; 100 µg/mL (≈ 187 µM) in test [4]; 250 µg/mL (≈ 468 µM) in test [6]; 100 µg/mL (≈ 187 µM) in [7]. In addition, the minimum inhibitory concentration (MIC) was 200 µg/mL (≈ 374 µM) in [9] and more than 1000 µg/mL in test [10]. In test [5], this molecule registered an IC50 of 0.009 µg/mL (≈ 0.0168 µM). Moreover, the inhibition at 6.25 µg/mL in test [8] was 21%.

`COc1ccc(NN2C(N)=C(C#N)C(c3cc4cc(Cl)ccc4nc3Cl)C3=C2CC(C)(C)CC3=O)cc1` (stereo not given): the MIC is 250 µg/mL (≈ 468 µM) in test [1]; more than 1000 µg/mL in test [2]; 250 µg/mL (≈ 468 µM) in test [3]; 250 µg/mL (≈ 468 µM) in test [4]; 250 µg/mL (≈ 468 µM) in [6]; 200 µg/mL (≈ 374 µM) in test [7]. Also, the MIC in test [9] is 200 µg/mL (≈ 374 µM); in test [10] it was 100 µg/mL (≈ 187 µM). Besides, the half-maximal inhibitory concentration (IC50) in [5] turned out to be 0.026 µg/mL (≈ 0.0486 µM). In test [8], this molecule displayed an inhibition at 6.25 µg/mL of 22%.

For `Cc1ccc2nc(Cl)c(C3C(C#N)=C(N)N(Nc4ccc(F)cc4)C4=C3C(=O)CC(C)(C)C4)cc2c1` (stereo not given), the minimum inhibitory concentration (MIC) was 250 µg/mL (≈ 498 µM) in test [1]; 1000 µg/mL (≈ 1990 µM) in test [2]; 200 µg/mL (≈ 398 µM) in test [3]; 250 µg/mL (≈ 498 µM) in [4]; 250 µg/mL (≈ 498 µM) in [6]; 250 µg/mL (≈ 498 µM) in test [7]. Besides, the MIC is 200 µg/mL (≈ 398 µM) in [9] and 1000 µg/mL (≈ 1990 µM) in [10]. The molecule also displayed an IC50 in test [5] of 0.047 µg/mL (≈ 0.0936 µM). The molecule further had an inhibition at 6.25 µg/mL in test [8] of 33%.

For the molecule `Cc1ccc2nc(Cl)c(C3C(C#N)=C(N)N(Nc4ccc(Br)cc4)C4=C3C(=O)CC(C)(C)C4)cc2c1` (stereo not given), the MIC in [1] was 200 µg/mL (≈ 355 µM); in test [2] it was more than 1000 µg/mL; in test [3], 250 µg/mL (≈ 444 µM); in test [4], 250 µg/mL (≈ 444 µM); in test [6], 250 µg/mL (≈ 444 µM); in test [7] it was 250 µg/mL (≈ 444 µM). Moreover, the MIC in test [9] and in test [10] was 250 µg/mL (≈ 444 µM) in each case. The molecule further had a half-inhibitory concentration (IC50) in test [5] of 0.012 µg/mL (≈ 0.0213 µM). In test [8], this molecule showed an inhibition at 6.25 µg/mL of 47%.

As usually defined, the MIC is the lowest concentration found to suppress growth. Low readings indicate a more susceptible organism, high ones a less susceptible organism. A word on the IC50: it is the point on the concentration scale where inhibition reaches its midpoint. A lower IC50 goes with inhibition by little substance. For orientation: inhibition means the drop in the measured response relative to a control, in per cent. A higher inhibition goes with strong suppression.
